Like-named read-outs stand apart in the source and are kept apart here. Ends that are not written are not given here. * marks the point of attachment. 5FAM = O=C1OC2(c3ccc(O)cc3Oc3cc(O)ccc32)c2ccc(C(=O)*)cc21

Consider 15 molecules from publication PMC6686180 (Biochemistry, 2018).

In assay [1] the target is T1, GGTase-I (Rattus norvegicus, UniProt P53610+Q04631). The experiment in a line: Radiolabel prenylation assay: GGTase-I-catalyzed geranylgeranylation of RhoA. The class given is biochemical. The following applies: for effect of nucleotide on initial rate of RhoA geranylgeranylation / effect of nucleotide on endpoint level of incorporated isoprenoid: 25 μM GTP or GDP, RhoA 1.3 μM, GGTase-I 5 nM, without SmgGDS; for effect of nucleotide on initial rate of RhoA geranylgeranylation: 3H-GGPP 9 μM; for effect of nucleotide on endpoint level of incorporated isoprenoid: incubation 2 hr.

The test system of assay [2] is FTase. The following applies: addition of GDP or GTPγS; cited from earlier work.
In assay [3] the test system is GGTase-I. To be noted: cited from earlier work.
The subject of assay [4] is RhoA. The experiment in a line: Radiolabel prenylation assay of RhoA with SmgGDS-607. The class given is biochemical, human.
For assay [5], the target named is RhoA. To be noted: read-out: Kd of RhoA for GTPγS; with Mg^2+; cited from earlier work.
Assay [6] deals with biotinylated SmgGDS-607 (human) (UniProt P52306). The experiment in a line: BLI.
Assay [7] shares this target. The experiment in a line: BLI. This is another data set of the same source. (In BLI a coated tip is dipped into the sample, and binding shifts an interference pattern.)
Assay [8] deals with SmgGDS. The following applies: cells, cited from earlier work.
Assay [9] concerns the target RhoA 13mer (5-fam-…) (human). Nature of the assay: fluorescence polarisation. On the technique in general: In fluorescence polarisation assays a small probe gives low polarisation when free and higher when bound to something large.
Assay [10] deals with geranylgeranylated RhoA 13mer peptide (human). The experiment in a line: fluorescence polarisation.
For assay [11], the target named is T1, GGTase-I. The experiment in a line: Peptide prenylation assay. The class given is biochemical. The following applies: GGTase-I 10 nM; for effect on GGTase-I activity with peptide substrate: 5 μM SmgGDS, dansyl-GCLVL, saturating GGPP (10 μM). The method, boiled down: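 GGTase-I (10 nM) and 10 μM GGPP were incubated at 30°C with varied dansyl-GCLVL (RhoA CaaX peptide), with or without SmgGDS (5 μM final) or GDP/GTP (30 μM final). Prenylation-dependent fluorescence (ex 340/em 520 nm) was read every 40 s for 2 h. Initial slopes were converted to velocity, and kcat and KM came from Michaelis-Menten fits of V/E.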

In assay [12] the target is RhoA CaaX only peptide (5fam-GCLVL) (human). The experiment in a line: fluorescence polarisation.
Assay [13] addresses RhoA (human). The experiment in a line: inhibition of radiolabel prenylation.
Assay [14] addresses T2, SmgGDS-558 (human, UniProt P52306-2 1-558).
T2 sequence (looked up): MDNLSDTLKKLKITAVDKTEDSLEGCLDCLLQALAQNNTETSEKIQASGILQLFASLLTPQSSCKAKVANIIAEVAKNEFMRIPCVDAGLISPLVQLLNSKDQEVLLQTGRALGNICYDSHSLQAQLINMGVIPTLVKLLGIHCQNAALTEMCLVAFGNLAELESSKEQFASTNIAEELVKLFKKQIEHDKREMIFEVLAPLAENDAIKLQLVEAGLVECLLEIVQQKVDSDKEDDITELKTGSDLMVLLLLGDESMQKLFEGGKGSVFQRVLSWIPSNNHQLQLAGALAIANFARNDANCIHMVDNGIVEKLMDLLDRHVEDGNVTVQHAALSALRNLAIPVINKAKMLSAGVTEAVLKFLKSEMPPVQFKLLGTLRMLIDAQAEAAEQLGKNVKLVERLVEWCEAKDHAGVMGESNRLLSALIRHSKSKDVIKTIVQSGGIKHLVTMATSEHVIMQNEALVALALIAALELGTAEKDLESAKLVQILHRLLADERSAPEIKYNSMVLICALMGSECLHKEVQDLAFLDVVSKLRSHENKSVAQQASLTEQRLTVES
The experiment in a line: fluorescence polarisation.

Setting [15] is: Buffer (no additive), GGPP 10 μM, 30°C, fluorescence.

T1 sequence (P53610 whole entry, one chain of several): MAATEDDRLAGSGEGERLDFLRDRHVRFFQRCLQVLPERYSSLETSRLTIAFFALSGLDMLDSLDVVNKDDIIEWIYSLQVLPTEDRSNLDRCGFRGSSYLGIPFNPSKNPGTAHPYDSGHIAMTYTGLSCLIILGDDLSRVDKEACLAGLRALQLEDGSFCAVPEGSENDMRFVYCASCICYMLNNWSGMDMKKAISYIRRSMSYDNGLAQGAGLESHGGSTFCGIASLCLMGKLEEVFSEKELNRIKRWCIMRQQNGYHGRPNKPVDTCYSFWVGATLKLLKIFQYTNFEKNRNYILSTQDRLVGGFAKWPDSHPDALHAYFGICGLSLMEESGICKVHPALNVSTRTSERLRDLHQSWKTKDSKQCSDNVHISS

For the molecule `Nc1nc2c(ncn2[C@@H]2O[C@H](COP(=O)(O)OP(=O)(O)O)[C@@H](O)[C@H]2O)c(=O)[nH]1` [GDP], the “effect of GDP on GGTase-I activity for RhoA” value in [1] (20 μM GDP without SmgGDS-607, RhoA 3 μM, GGTase-I 10 nM, 3H-GGPP 1.8 μM, 4 min) was “does not affect GGTase-I activity for RhoA”. Besides, in [1], the “effect of nucleotide on initial rate of RhoA geranylgeranylation” value was “No difference was observed” and the “effect of nucleotide on endpoint level of incorporated isoprenoid” value is given as “no significant difference”. The “FTase activity for farnesylation of H-Ras” value in assay [2] is recorded as “unaffected”. By Km is commonly meant the substrate concentration at which the rate is half of its maximum. In the case of `CC(C)=CCC/C(C)=C/CC/C(C)=C/CC/C(C)=C/COP(=O)(O)OP(=O)(O)O` [GGPP, geranylgeranyl pyrophosphate], in [3] (GGTase-I KM for GGPP), the Michaelis constant (Km) was 0.003 µM.

In the case of `Nc1nc2c(ncn2[C@@H]2O[C@H](COP(=O)(O)OP(=O)(O)OP(=O)(O)O)[C@@H](O)[C@H]2O)c(=O)[nH]1` [GTP], in assay [1], the “effect of nucleotide on initial rate of RhoA geranylgeranylation” value is on record as “No difference was observed” and the “effect of nucleotide on endpoint level of incorporated isoprenoid” value is “no significant difference”. Moreover, the “restoration of RhoA geranylgeranylation at saturating GTP” value in assay [4] (5 μM SmgGDS-607, versus level in absence of SmgGDS-607, RhoA 3 μM) is recorded as “do not restore RhoA geranylgeranylation to the level observed in the absence of SmgGDS-607”. Also, in [4] (in the presence of 5 μM SmgGDS-607, RhoA 3 μM, GGTase-I 10 nM, 3H-GGPP 1.8 μM, 4 min), the “concentration of GTP required to reach saturating RhoA geranylgeranylation” value is ~ 3 μM. For orientation: Kd means the equilibrium constant for the complex coming apart. As for `Nc1nc2c(ncn2[C@@H]2O[C@H](COP(=O)(O)OP(=O)(O)OP(O)(O)=S)[C@@H](O)[C@H]2O)c(=O)[nH]1` [GTPγS], in assay [5], the Kd is 160 nM. On to RhoA (natural protein), for which the Kd in [6] was determined as 77 nM; in assay [7], 249 nM. For the molecule “RhoA G14V: constitutively active mutant, predominantly bound to GTP”, the “co-immunoprecipitation of SmgGDS” value in assay [8] was “did not co-immunoprecipitate detectable amounts of SmgGDS”.

With “RhoA T19N: dominant negative mutant of RhoA, predominantly nucleotide-free in cells”, in assay [8] (versus wildtype RhoA), the “co-immunoprecipitation of SmgGDS-607” value was “co-immunoprecipitates greater amounts of SmgGDS-607 than wildtype RhoA”.

For “SmgGDS-607 (from UniProt P52306-1 1-607) (natural protein)”, the Kd was 1900 nM in [9] and more than 16000 nM in [10]. By kcat is commonly meant the maximal rate divided by the concentration of active sites. Take dansyl-GCLVL [dansyl GCLVL]: in assay [11] (setting [15]), the Km stood at 1.9 ± 0.8 µM and the kcat was 0.046 ± 0.009 s⁻¹. dansyl-GCVLL: the catalytic constant (kcat) in assay [3] (peptide substrate dansyl-GCVLL) is 0.051 s⁻¹. Take “protein geranylgeranyltransferase I (from UniProt Q04631 1-377) (complex)”: the Kd in [9] came to 56 nM; in [12], 2200 nM.

B1: SmgGDS-607 (natural protein)
chain: MDNLSDTLKKLKITAVDKTEDSLEGCLDCLLQALAQNNTETSEKIQASGILQLFASLLTPQSSCKAKVANIIAEVAKNEFMRIPCVDAGLISPLVQLLNSKDQEVLLQTGRALGNICYDSHEGRSAVDQAGGAQIVIDHLRSLCSITDPANEKLLTVFCGMLMNYSNENDSLQAQLINMGVIPTLVKLLGIHCQNAALTEMCLVAFGNLAELESSKEQFASTNIAEELVKLFKKQIEHDKREMIFEVLAPLAENDAIKLQLVEAGLVECLLEIVQQKVDSDKEDDITELKTGSDLMVLLLLGDESMQKLFEGGKGSVFQRVLSWIPSNNHQLQLAGALAIANFARNDANCIHMVDNGIVEKLMDLLDRHVEDGNVTVQHAALSALRNLAIPVINKAKMLSAGVTEAVLKFLKSEMPPVQFKLLGTLRMLIDAQAEAAEQLGKNVKLVERLVEWCEAKDHAGVMGESNRLLSALIRHSKSKDVIKTIVQSGGIKHLVTMATSEHVIMQNEALVALALIAALELGTAEKDLESAKLVQILHRLLADERSAPEIKYNSMVLICALMGSECLHKEVQDLAFLDVVSKLRSHENKSVAQQASLTEQRLTVES
As a reminder, the Ki is the equilibrium dissociation constant of an inhibitor or competing ligand from its target. A high value points to lower affinity. B1 displayed an inhibitory constant (Ki) in [13] of 85 nM.

B2: SmgGDS-607: human SmgGDS 607-amino acid splice variant with one additional armadillo repeat (UniProt P52306–1) (protein)
chain: B1 chain
modifications: left off: His6-tev, end not stated, state not stated
In the case of B2, the “inhibition of RhoA prenylation catalyzed by GGTase-I (overall statement)” value in assay [4] (in vitro radiolabel incorporation assay) was “completely inhibits RhoA prenylation”. In addition, the “effect on GGTase-I activity with peptide substrate” value in assay [11] is given as “not significantly altered”.

B3: SmgGDS-558: human SmgGDS 558-amino acid splice variant with 12 armadillo repeats (UniProt P52306–2) (protein)
chain: T2 sequence (looked up)
modifications: left off: His6-tev, end not stated, state not stated
On to B3, for which the “effect on GGTase-I activity with peptide substrate” value in assay [11] is listed as “not significantly altered”.

B4: RhoA CaaX only peptide (5fam-GCLVL) (peptide)
peptide: 5FAM-GCLVL
Regarding B4, the equilibrium dissociation constant (Kd) in [14] is more than 40000 nM.
